The source of these data is ChEMBL document CHEMBL2375239, “Improving the immunostimulatory potency of diethanolamine-containing lipid A mimics” (Bioorg Med Chem, 2013).

Activity calls are given as the source filed them. The rule behind the calls is not given here.

Holding throughout (type): cell-based
Holding throughout (settings): THP-1

The target of assay [1] is T1, Toll-like receptor 4/MD-2 (Homo sapiens) (UniProt O00206+Q9Y6Y9). In words: Agonist activity at TLR4/MD-2 receptor complex in human THP1 cells assessed as IL-1beta release at 10^-3 uM after 24 hrs by ELISA. The essentials: (§1)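 Mimics reconstituted in 20% DMSO/PBS with brief sonication, fresh aliquot per experiment, final DMSO ≤0.5%. THP-1 cells differentiated 48 h with 25 ng/mL PMA, washed, serum-starved 3 h. Stimulated 24 h across 10⁻⁴–10 µM. Supernatant TNF-α, IL-6 or IL-1β read by ELISA (450 nm, 540 nm correction). Duplicates; mean of two experiments.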
For orientation: An ELISA detects its analyte on a solid surface through an enzyme-linked reagent.

For assay [2], the target named is T1, Toll-like receptor 4/MD-2 (Homo sapiens). The assay is described as follows: Agonist activity at TLR4/MD-2 receptor complex in human THP1 cells assessed as TNF-alpha release at 10^-3 uM after 24 hrs by ELISA. The essentials:
as §1

For assay [3] the target is unchanged. In words: Agonist activity at TLR4/MD-2 receptor complex in human THP1 cells assessed as IL-1beta release at 10 uM after 24 hrs by ELISA. The essentials:
as §1

For assay [4] the target is unchanged. The assay is described as follows: Agonist activity at TLR4/MD-2 receptor complex in human THP1 cells assessed as IL-6 release at 10 uM after 24 hrs by ELISA. The gist of the method: as §1
Assay [5] shares this target. The assay is described as follows: Agonist activity at TLR4/MD-2 receptor complex in human THP1 cells assessed as TNF-alpha release at 10 uM after 24 hrs by ELISA. The gist of the method:
as §1

Assay [6] has the same target. In words: Agonist activity at TLR4/MD-2 receptor complex in human THP1 cells assessed as IL-1beta release at 0.1 uM to 1 uM after 24 hrs by ELISA. The gist of the method:
as §1

For assay [7] the target is unchanged. The assay is described as follows: Agonist activity at TLR4/MD-2 receptor complex in human THP1 cells assessed as IL-6 release at 0.1 uM to 1 uM after 24 hrs by ELISA. The essentials:
as §1

The target is the same in assay [8]. In words: Agonist activity at TLR4/MD-2 receptor complex in human THP1 cells assessed as TNF-alpha release at 0.1 uM to 1 uM after 24 hrs by ELISA. The gist of the method:
as §1

The target is the same in assay [9]. The assay is described as follows: Agonist activity at TLR4/MD-2 receptor complex in human THP1 cells assessed as IL-1beta release at 0.001 uM after 24 hrs by ELISA in presence of lipid IVa in presence of 0.1 uM of lipid IVa. The gist of the method: (§2)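 THP-1 cells plated at 0.5 × 10⁶ cells/well in RPMI with 25 ng/mL PMA for 48 h. Adherent cells washed with PBS, held in serum-free RPMI 3 h, then stimulated 24 h with agonist plus increasing lipid IVa (dissolved in DMSO). Supernatant TNF-α and IL-1β measured by ELISA, A450 corrected at 540 nm. Duplicates; mean of two separate experiments.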

The target is the same in assay [10]. The assay is described as follows: Agonist activity at TLR4/MD-2 receptor complex in human THP1 cells assessed as TNF-alpha release at 0.001 uM after 24 hrs by ELISA in presence of 0.1 uM of lipid IVa. The gist of the method: as §2
Assay [11] has the same target. In words: Agonist activity at TLR4/MD-2 receptor complex in human THP1 cells assessed as IL-1beta release at 0.1 uM after 24 hrs by ELISA in presence of lipid IVa in presence of 0.1 uM of lipid IVa. The essentials: as §2
Assay [12] has the same target. The assay is described as follows: Agonist activity at TLR4/MD-2 receptor complex in human THP1 cells assessed as TNF-alpha release at 0.1 uM after 24 hrs by ELISA in presence of 0.1 uM of lipid IVa. The gist of the method:
as §2

For assay [13] the target is unchanged. The assay is described as follows: Agonist activity at TLR4/MD-2 receptor complex in human THP1 cells assessed as IL-1beta release at 0.1 uM after 24 hrs by ELISA in presence of lipid IVa in presence of 0.5 uM of lipid IVa. The essentials:
as §2

For assay [14] the target is unchanged. The assay is described as follows: Agonist activity at TLR4/MD-2 receptor complex in human THP1 cells assessed as TNF-alpha release at 0.1 uM after 24 hrs by ELISA in presence of 0.5 uM of lipid IVa. The essentials:
as §2

For assay [15] the target is unchanged. In words: Agonist activity at TLR4/MD-2 receptor complex in human THP1 cells assessed as IL-1beta release at 10^-4 uM after 24 hrs by ELISA. The essentials: as §1

As for `CCCCCCCCCCCCCC(=O)O[C@H](CCCCCCCCCCC)CC(=O)N[C@H]1[C@H](OCCN(CCOP(=O)(O)O)C(=O)C[C@@H](CCCCCCCCCCC)OC(=O)CCCCCCCCCCCCC)O[C@H](CO)[C@@H](OP(=O)(O)O)[C@@H]1OC(=O)C[C@@H](CCCCCCCCCCC)OC(=O)CCCCCCCCCCCCC`, the outcome in assay [1], in assay [2], in assay [3], in assay [4], in assay [5] and in [6] was Active. Besides, the outcome in [7] and in [8] was Active.

As for `CCCCCCCCCCCCCC(=O)O[C@H](CCCCCCCCCCC)CC(=O)N[C@H]1[C@H](OCCN(CCO)C(=O)C[C@@H](CCCCCCCCCCC)OC(=O)CCCCCCCCCCCCC)O[C@H](CO)[C@@H](OP(=O)(O)O)[C@@H]1OC(=O)C[C@@H](CCCCCCCCCCC)OC(=O)CCCCCCCCCCCCC`, the outcome in assay [1], in assay [2], in assay [3], in assay [4], in [5] and in [6] was Active. Further, the result in assay [7] and in [8] was Active.

In the case of `CCCCCCCCCCCCCC(=O)O[C@H](CCCCCCCCCCC)CC(=O)N[C@H]1[C@H](OCCN(CC(=O)O)C(=O)C[C@@H](CCCCCCCCCCC)OC(=O)CCCCCCCCCCCCC)O[C@H](CO)[C@@H](OP(=O)(O)O)[C@@H]1OC(=O)C[C@@H](CCCCCCCCCCC)OC(=O)CCCCCCCCCCCCC`, the result in assay [9], in assay [10], in assay [11], in assay [12], in assay [13] and in assay [15] was Active. Besides, the outcome in [1], in [2], in [3], in assay [4], in [5] and in assay [6] was Active. Also, the outcome in assay [7] and in assay [8] was Active. The outcome in assay [14] was inactive.
